Source: article PMC6655586 (Nature, 2019)

Key:
HTS cells = test: Mitochondrial membrane potential; format: cell-based, mouse; settings: 1 μM, 10 minutes
Outline: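 HTS cells were exposed for 10 minutes to DMSO, test compound, FCCP, rotenone, antimycin A or oligomycin A, then mitochondrial membrane potential was quantified. Mean ± SD; n = 3 (FCCP, rotenone) or 4 (others).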

MEFs = test: Western blot for ATF4 in MEFs; format: cell-based, mouse; settings: 1 μM, 6 hours

Compound | acute change of mitochondrial membrane potential (HTS cells) | ATF4 induction (MEFs)
CCCCCC[C@H]1C(=O)O[C@H](C)[C@H](NC(=O)c2cccc(NC=O)c2O)C(=O)O[C@@H](C)[C@@H]1OC(=O)CC(C)C [antimycin A] | acute reduction of membrane potential | ATF4 induction
oligomycin A | acute increase in mitochondrial membrane potential | ATF4 induction
C=C(C)[C@H]1Cc2c(ccc3c2O[C@@H]2COc4cc(OC)c(OC)cc4[C@@H]2C3=O)O1 [rotenone] | acute reduction of membrane potential | ATF4 induction
